In ChEMBL document CHEMBL3621143, “Discovery of BMS-641988, a Novel Androgen Receptor Antagonist for the Treatment of Prostate Cancer” (ACS Med Chem Lett, 2015):
pIC50, pKi: −log10 of the molar value. Active and inactive are the calls of the source. No cut-off for these calls is given here.

Assays:
CWR22 [1] = test: Antitumor activity against bicalutamide-resistant human CWR22 cells in Balb/c athymic (nu/nu) mouse CWR22-BMSLD1 prostate cancer xenograft model assessed as tumor growth inhibition at 90 mg/kg, po qd administered for 45 days measured for 10 days during compound dosing; format: functional, organism-based
Summary of the method: (§1)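 CWR22-BMSLD1 human prostate cancer xenograft. Oral once-daily dosing at 90 mg/kg for 45 days, or at 150 mg/kg for 35 days, with a vehicle group. Median tumor volume (mm3) tracked against days post implant.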

Androgen receptor = biological target: T1, Androgen receptor (Homo sapiens, UniProt P10275); test: Displacement of [3H]-DHT from androgen receptor in human MDA-MB-453 cells after 90 mins by TopCount analysis; format: cell-based
T1 sequence (P10275 whole entry): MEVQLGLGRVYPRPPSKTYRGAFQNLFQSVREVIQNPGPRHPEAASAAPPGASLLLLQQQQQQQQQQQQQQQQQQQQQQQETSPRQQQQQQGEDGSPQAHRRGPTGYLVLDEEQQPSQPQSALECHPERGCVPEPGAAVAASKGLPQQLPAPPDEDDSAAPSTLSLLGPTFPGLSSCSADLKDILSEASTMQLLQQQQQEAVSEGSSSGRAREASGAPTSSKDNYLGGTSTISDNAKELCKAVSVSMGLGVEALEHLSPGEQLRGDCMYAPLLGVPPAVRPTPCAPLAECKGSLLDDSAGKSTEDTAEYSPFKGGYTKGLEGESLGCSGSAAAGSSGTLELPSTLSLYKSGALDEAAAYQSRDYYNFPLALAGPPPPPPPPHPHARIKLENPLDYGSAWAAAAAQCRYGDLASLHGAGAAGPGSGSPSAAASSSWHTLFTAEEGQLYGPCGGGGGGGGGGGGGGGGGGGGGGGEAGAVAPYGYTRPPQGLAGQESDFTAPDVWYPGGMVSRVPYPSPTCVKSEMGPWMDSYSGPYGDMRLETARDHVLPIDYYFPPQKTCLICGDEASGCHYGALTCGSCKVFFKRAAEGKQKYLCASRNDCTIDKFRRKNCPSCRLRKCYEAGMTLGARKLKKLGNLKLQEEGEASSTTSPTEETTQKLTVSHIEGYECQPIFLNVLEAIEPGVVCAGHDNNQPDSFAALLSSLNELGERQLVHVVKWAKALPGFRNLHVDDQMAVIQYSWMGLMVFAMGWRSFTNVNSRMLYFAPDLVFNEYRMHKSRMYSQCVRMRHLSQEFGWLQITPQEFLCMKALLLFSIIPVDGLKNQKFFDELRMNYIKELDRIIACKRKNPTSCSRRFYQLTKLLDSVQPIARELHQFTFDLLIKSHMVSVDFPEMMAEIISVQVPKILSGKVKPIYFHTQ

Rattus norvegicus = test: In vivo antagonist activity at androgen receptor in immature Sprague-Dawley rat prostate weight model assessed as testosterone propionate-induced weight of seminal vesicles over full body weight at 10 mg/kg, po qd administered for 4 days; format: functional; set-up: scale not given: the % may be the effect or the level left
Summary of the method: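 Immature rat prostate weight PK/PD model. Oral dosing once daily at 1 or 10 mg/kg for 4 days. Seminal vesicle weight expressed as % of full body weight, n=3, scaled so testosterone-treated control = 100% and sham = 10%.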

[2] = Plasma concentration in immature Sprague-Dawley rat prostate weight model at 10 mg/kg, po qd administered for 4 days measured 2 hrs post last dose on day 4; format: ADME, organism-based
Summary of the method: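 Immature rat prostate weight model, oral dosing once daily at 1 or 10 mg/kg for 4 days. Plasma drug concentration (µM) measured 2 hours post-dose on day 4, n=3.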

LNCaP = test: Cytotoxicity against human LNCAP cells; format: functional, cell-based
Cytochrome P450 1A2 = biological target: T2, Cytochrome P450 1A2 (Homo sapiens, UniProt P05177); test: Inhibition of human CYP1A2; format: ADME
T2 sequence (P05177 whole entry): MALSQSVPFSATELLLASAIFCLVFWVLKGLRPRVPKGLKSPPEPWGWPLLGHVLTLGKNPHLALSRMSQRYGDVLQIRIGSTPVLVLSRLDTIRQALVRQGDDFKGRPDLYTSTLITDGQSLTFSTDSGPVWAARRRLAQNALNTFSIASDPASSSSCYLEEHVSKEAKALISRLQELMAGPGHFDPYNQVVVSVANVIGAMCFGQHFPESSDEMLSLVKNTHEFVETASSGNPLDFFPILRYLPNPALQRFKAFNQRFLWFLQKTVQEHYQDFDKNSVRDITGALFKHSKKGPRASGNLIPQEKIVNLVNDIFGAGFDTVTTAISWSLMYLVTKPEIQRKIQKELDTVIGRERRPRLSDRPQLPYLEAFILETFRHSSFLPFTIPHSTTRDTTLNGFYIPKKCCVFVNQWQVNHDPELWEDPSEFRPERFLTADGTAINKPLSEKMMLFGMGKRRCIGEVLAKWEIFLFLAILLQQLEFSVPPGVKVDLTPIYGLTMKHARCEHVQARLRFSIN

Cytochrome P450 2C9 = Cytochrome P450 2C9 (Homo sapiens, UniProt P11712); test: Inhibition of human CYP2C9; format: ADME
Cytochrome P450 2D6 = Cytochrome P450 2D6 (Homo sapiens, UniProt P10635); test: Inhibition of human CYP2D6; format: ADME
Cytochrome P450 3A4 = Cytochrome P450 3A4 (Homo sapiens, UniProt P08684); test: Inhibition of human CYP3A4; format: ADME
hERG = hERG (Homo sapiens, UniProt Q12809); test: Inhibition of human ERG at 30 uM relative to control
[3] = Fraction unbound in mouse plasma by equilibrium dialysis method; format: ADME, cell-free
Summary of the method: (§2)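 Plasma protein binding measured by equilibrium dialysis in mouse, rat, dog and human plasma, reported as % free.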

[4] = Fraction unbound in rat plasma by equilibrium dialysis method; format: ADME, cell-free; summary of the method: as §2
[5] = Fraction unbound in human plasma by equilibrium dialysis method; format: ADME, cell-free; summary of the method: as §2
Hepatocyte [6] = test: Drug metabolism in rat hepatocytes assessed per 10^6 cells; format: ADME, cell-based
Summary of the method: (§3)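 Metabolic rate in mouse, rat, dog, monkey and human hepatocyte incubations, expressed as pmol/min/10^6 cells.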

[7] = Drug metabolism in monkey hepatocytes assessed per 10^6 cells; format: ADME, cell-based, Macaca mulatta, Hepatocyte; conditions: rhesus monkey; summary of the method: as §3
Hepatocyte [8] = test: Drug metabolism in human hepatocytes assessed per 10^6 cells; format: ADME, cell-based; summary of the method: as §3
[9] = AUC (0 to infinity) in mouse at 5 mg/kg, iv; format: ADME, organism-based; set-up: dose 5 mg/kg, time infinity, route intravenous; conditions: in vivo
Summary of the method: (§4)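 Single IV and oral doses in mouse and rat (IV 5, PO 10 mg/kg) and dog (IV 1, PO 2 mg/kg). Half-life, clearance, AUC0-∞ (µM*h) and %F derived from the plasma profiles.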

[10] = AUC (0 to infinity) in mouse at 10 mg/kg, po; format: ADME, organism-based; set-up: dose 10 mg/kg, route oral, time infinity; conditions: in vivo; summary of the method: as §4
[11] = Oral bioavailability in mouse at 10 mg/kg; format: ADME, organism-based; conditions: in vivo; summary of the method: as §4
[12] = AUC (0 to infinity) in rat at 10 mg/kg, po; format: ADME, organism-based; set-up: dose 10 mg/kg, route oral, time infinity; conditions: in vivo; summary of the method: as §4
[13] = AUC (0 to infinity) in dog at 1 mg/kg, iv; format: ADME, organism-based, Canis lupus familiaris; set-up: dose 1 mg/kg, route intravenous, time infinity; conditions: in vivo; summary of the method: as §4
[14] = AUC (0 to infinity) in dog at 2 mg/kg, po; format: ADME, organism-based, Canis lupus familiaris; set-up: dose 2 mg/kg, time infinity, route oral; conditions: in vivo; summary of the method: as §4
[15] = Oral bioavailability in dog at 2 mg/kg; format: ADME, organism-based, Canis lupus familiaris; conditions: in vivo; summary of the method: as §4
CWR22 [16] = test: Antitumor activity against bicalutamide-resistant human CWR22 cells in Balb/c athymic (nu/nu) mouse CWR22-BMSLD1 prostate cancer xenograft model assessed as tumor growth inhibition at 90 mg/kg, po qd administered for 45 days measured from day 10 to 45 during compound dosing; format: functional, organism-based; summary of the method: as §1

Cytochrome P450 3A4, sequence (P08684 whole entry): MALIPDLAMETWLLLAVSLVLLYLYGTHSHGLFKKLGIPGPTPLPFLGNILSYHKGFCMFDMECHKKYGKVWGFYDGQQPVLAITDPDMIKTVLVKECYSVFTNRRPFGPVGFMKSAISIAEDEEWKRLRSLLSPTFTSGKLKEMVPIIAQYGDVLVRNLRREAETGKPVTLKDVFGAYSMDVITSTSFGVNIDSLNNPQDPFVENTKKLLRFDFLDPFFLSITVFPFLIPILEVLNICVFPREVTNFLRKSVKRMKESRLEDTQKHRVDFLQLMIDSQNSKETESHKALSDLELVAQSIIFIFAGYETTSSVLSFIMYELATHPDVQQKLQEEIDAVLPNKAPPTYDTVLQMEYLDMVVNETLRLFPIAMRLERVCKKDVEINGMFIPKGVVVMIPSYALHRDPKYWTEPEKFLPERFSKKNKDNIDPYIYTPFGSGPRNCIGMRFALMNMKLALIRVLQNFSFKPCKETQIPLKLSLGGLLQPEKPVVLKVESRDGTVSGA
Cytochrome P450 2D6, sequence (P10635 whole entry): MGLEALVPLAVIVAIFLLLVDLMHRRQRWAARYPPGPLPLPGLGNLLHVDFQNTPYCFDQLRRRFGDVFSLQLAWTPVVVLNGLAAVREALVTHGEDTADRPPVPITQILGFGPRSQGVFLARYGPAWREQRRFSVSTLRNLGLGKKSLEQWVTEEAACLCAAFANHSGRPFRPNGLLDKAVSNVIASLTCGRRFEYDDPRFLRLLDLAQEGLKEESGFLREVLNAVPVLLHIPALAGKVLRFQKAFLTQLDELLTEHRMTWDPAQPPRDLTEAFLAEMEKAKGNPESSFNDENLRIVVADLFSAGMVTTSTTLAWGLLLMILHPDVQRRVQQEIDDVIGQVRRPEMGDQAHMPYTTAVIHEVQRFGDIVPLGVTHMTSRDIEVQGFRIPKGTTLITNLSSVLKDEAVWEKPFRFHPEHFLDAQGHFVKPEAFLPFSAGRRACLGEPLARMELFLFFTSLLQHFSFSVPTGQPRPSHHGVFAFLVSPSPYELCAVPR
hERG, sequence (Q12809 whole entry): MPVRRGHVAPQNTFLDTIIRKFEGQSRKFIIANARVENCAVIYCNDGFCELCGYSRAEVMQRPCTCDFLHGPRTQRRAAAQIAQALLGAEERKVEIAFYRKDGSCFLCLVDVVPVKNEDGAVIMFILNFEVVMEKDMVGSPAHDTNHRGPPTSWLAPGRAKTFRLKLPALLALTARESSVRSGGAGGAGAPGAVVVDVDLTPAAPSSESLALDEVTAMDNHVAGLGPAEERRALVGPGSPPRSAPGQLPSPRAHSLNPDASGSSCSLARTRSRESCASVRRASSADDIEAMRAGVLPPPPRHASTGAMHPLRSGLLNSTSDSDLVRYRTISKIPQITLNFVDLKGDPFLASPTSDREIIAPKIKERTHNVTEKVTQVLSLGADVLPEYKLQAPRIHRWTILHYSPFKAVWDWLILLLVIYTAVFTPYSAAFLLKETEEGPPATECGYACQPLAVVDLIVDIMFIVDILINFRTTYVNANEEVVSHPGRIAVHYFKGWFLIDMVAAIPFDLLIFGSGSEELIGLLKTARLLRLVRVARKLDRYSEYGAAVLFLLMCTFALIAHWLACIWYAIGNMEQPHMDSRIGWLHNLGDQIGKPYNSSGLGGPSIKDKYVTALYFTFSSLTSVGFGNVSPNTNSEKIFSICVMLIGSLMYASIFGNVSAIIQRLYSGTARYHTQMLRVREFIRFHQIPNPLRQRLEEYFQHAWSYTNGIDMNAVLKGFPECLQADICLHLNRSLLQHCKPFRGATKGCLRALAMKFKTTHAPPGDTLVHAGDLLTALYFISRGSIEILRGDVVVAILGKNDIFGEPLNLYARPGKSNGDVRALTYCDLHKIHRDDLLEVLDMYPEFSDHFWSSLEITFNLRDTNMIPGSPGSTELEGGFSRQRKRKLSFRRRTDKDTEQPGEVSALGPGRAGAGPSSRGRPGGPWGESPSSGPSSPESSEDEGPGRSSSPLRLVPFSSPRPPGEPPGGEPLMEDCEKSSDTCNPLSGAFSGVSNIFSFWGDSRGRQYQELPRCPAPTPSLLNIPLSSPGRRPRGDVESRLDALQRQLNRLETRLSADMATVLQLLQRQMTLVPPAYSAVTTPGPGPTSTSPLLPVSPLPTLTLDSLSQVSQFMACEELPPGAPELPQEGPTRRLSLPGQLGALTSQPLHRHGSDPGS
Cytochrome P450 2C9, sequence (P11712 whole entry): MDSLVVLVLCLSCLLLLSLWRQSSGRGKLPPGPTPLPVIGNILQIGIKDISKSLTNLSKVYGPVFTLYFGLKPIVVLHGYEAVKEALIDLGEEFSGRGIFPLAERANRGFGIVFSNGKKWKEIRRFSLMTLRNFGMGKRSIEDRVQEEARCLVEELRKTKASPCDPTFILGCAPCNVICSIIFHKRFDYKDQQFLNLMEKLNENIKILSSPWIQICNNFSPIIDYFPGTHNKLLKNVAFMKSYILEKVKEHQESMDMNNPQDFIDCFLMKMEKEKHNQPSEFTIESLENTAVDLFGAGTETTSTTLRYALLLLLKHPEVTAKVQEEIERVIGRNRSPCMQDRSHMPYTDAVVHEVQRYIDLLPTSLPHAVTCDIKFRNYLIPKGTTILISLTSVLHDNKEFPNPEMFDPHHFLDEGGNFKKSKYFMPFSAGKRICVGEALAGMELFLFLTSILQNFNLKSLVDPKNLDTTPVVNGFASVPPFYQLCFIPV

CCS(=O)(=O)N[C@@H]1C[C@]2(C)O[C@]1(C)[C@@H]1C(=O)N(c3ccc(C#N)c(C(F)(F)F)c3)C(=O)[C@@H]12
TGI (CWR22 [1]): inactive
pKi (Androgen receptor): 8.77
Activity (Rattus norvegicus): 26%
concentration at 2 h [2]: 4 µM
pIC50 (LNCaP): 6.82
pIC50 (Cytochrome P450 1A2): < 4.40
pIC50 (Cytochrome P450 2C9): < 4.40
pIC50 (Cytochrome P450 2D6): < 4.40
pIC50 (Cytochrome P450 3A4): < 4.40
inhibition at 30 µM (hERG): 0%
fraction unbound [3]: 0.148
fraction unbound [4]: 0.106
fraction unbound [5]: 0.104
Drug metabolism (Hepatocyte [6]): 26 pmol/min
Drug metabolism [7]: 1 pmol/min
Drug metabolism (Hepatocyte [8]): 2 pmol/min
AUC(0-inf) [9]: 39.1 µM·h
AUC(0-inf) [10]: 74.1 µM·h
bioavailability [11]: 94.7%
AUC(0-inf) [12]: 40.5 µM·h
AUC(0-inf) [13]: 102 µM·h
AUC(0-inf) [14]: 160 µM·h
bioavailability [15]: 79%
TGI (CWR22 [16]): Active
